Tested on: MS2 coat protein
Assay: apparent Kd, MS2 coat protein; higher = weaker binding; RNA-MaP array; FMN 200 µM where present
How it was run: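 SNAP-549-labelled MS2 coat protein, doubled from 0.7 or 1.5 nM to 3 µM, was titrated over designs transcribed by stalled E. coli RNA polymerase on Illumina sequencing-chip clusters. Titrations were run without and then with constant ligand in 100 mM Tris-HCl pH 7.5, 80 mM KCl, 4 mM MgCl2, BSA, DTT, yeast tRNA and Tween-20. The apparent Kd is the median of filtered per-cluster fits to green signal normalised to red-channel RNA signal and control-cluster median Fmax.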

[1] = designed as: ON switch for flavin mononucleotide, no ligand
[2] = ligand present: flavin mononucleotide, designed as: ON switch for flavin mononucleotide
[3] = designed as: OFF switch for flavin mononucleotide, no ligand
[4] = ligand present: flavin mononucleotide, designed as: OFF switch for flavin mononucleotide

GCCAUCGCAUGAGGAUAUGGUCACGUUUCGUGACCAGAAGGCAUGUCAAUAGACAUGAGGAUCACCCAUGUAGUUAAGAUGGCA
apparent Kd [1]: 680 nM | apparent Kd [2]: 59.8 nM

GCCAUCGUACGAGGAUAUGGCACCGAAACGGUGCCAGAAGGCGUGUCAAUAGACAUGAGGAUCACCCAUGUAUUAUCGAUGGCA
apparent Kd [1]: 23.2 nM | apparent Kd [2]: 17.6 nM

GCCGGGCGAGGAUAUACAUGAGGAUCACCCAUGUAGAUCCUCCGGCGAAAGCCGGGUUGUAGAAGGCGCCCGGC
apparent Kd [3]: 14.9 nM | apparent Kd [4]: 25.7 nM

GCCGUUAAAGGAUAUACAUGAGGAUCACCCAUGUCGGUAUAAAAUUUACCGCCUCCCUGUAGAAGGUUAAGGCA
apparent Kd [3]: 15.6 nM | apparent Kd [4]: 19.8 nM

GCCUCACAUGAGGAUCACCCAUGUCAGGAUAUAGGAGACGGCAGAAAUUCUGCCGUCGCUAGAAGGGACUGGCA
apparent Kd [3]: 44.2 nM | apparent Kd [4]: 86.9 nM

GCCUCACAUGAGGAUCACCCAUGUCAGGAUAUCUCGUGCGCAGUAAUUAUCUGGCUAAAGAGAAGGGACAUUAA
apparent Kd [3]: 47 nM | apparent Kd [4]: 99 nM

GCCUGUGAAGGAUAUACAUGAGGAUCACCCAUGUGGCGGAUAUACCCGCCGAGACCGUGUAGAAGGUCAUAGUA
apparent Kd [3]: 44 nM | apparent Kd [4]: 40.8 nM

GCCUUACCGGUCAGGAUAUACACUCGUCACUCCUUGUAGAAGGGACAUGAGGAUCACCCAUGUACAUUACAUUC
apparent Kd [3]: 38.6 nM | apparent Kd [4]: 38 nM

GCCUUACCGGUCAGGAUAUACAUUUGUUACUCUUUGUAGAAGGGACAUGAGGAUCACCCAUGUACAUUACAUUC
apparent Kd [3]: 19.1 nM | apparent Kd [4]: 19.2 nM

GCCUUAUCGGUCAGGAUAUACACCCGUCACUCCUUGUAGAAGGGACAUGAGGAUCACCCAUGUACAUUACAUUG
apparent Kd [3]: 31.3 nM | apparent Kd [4]: 28.1 nM

GCCUUAUCGGUCAGGAUAUACACCCGUUAGUUGUUGUAGAAGGGACAUGAGGAUCACCCAUGUACAUUACAUUG
apparent Kd [3]: 22.8 nM | apparent Kd [4]: 60 nM

GCGAAGAACGAGAAGGCCACUACAUGAGGAUCACCCAUGUCGUGGAGUAUUGGAGGAUAUCGUUAGGCGUCUCAUGAGGACAUA
apparent Kd [3]: 5.26 nM | apparent Kd [4]: 5.69 nM

GCGAGUAAAGCAGGAUAUCUAUUGUCUCUGUAACAUGAGGAUCACCCAUGUAGAGAAGGGCUUAGUCAUACACUUCGAACUCGC
apparent Kd [3]: 5.57 nM | apparent Kd [4]: 5.38 nM

GCGAUGAUCGAGAAGGCCACUACAUGAGGAUCACCCAUGUCGUGGUGUAUUGGAGGAUAUCGAUUGGCGCCUUAUGAGGACAUG
apparent Kd [3]: 5.49 nM | apparent Kd [4]: 8.22 nM

GCGAUUGCGUAGAAGGUACAAUAUAUUUCAUUGUAAGGAUAUACUUACAUGAGGAUCACCCAUGUUAAUGGAAUUUGCAAUCGC
apparent Kd [1]: 74.1 nM | apparent Kd [2]: 28.9 nM

GCGCAAGCAUGAGGAUAUGUAUUAAAUAAUAAUACAGAAGGCAUGUCAAAUGACAUGAGGAUCACCCAUGUUGGCAAACUGCGC
apparent Kd [1]: 46.4 nM | apparent Kd [2]: 13 nM

GCGCAGCUGGGUGAGGAUAUCGGUGGUAAAACAUGAGGAUCACCCAUGUCCGGAGCUCGGACUUCCGAGAAGGCACCCGGCUGCA
apparent Kd [1]: 39 nM | apparent Kd [2]: 9.8 nM

GCGCGCGCAGGAUAUACAAUUGUGUGUGGAAACGCGCGCGUACAUGAGGAUCACCCAUGUAGAAGGGUGUGUGU
apparent Kd [3]: 445 nM | apparent Kd [4]: 198 nM

GCGUACAUAUCAGGAUAUCAUUGAAUGGAUUAACUCAGUGAAUACAUGAGGAUCACCCAUGUGCUUGAGAAGGGAUUACUACGC
apparent Kd [3]: 14.7 nM | apparent Kd [4]: 69.9 nM

GCGUAUAUAAGAUUUAUUAAACAGUCAGAAGGUGAUAAUACGACAUGAGGAUCACCCAUGUAAUUCAAGGAUAUGAUCAUACGC
apparent Kd [1]: 98.5 nM | apparent Kd [2]: 27.2 nM

GCGUCAGAAUUAAUUGUGUCAUACAGAAGGCAAUAUUAAGGUUAAGACAUGAGGAUCACCCAUGUUGAGGAUAUGUAGUGACGC
apparent Kd [3]: 10.5 nM | apparent Kd [4]: 18.6 nM

GCGUCAGUUUCACAUGUAAUACAUGAGGAUCACCCAUGUUACUAGGAUAUGUAUUAGAAUUAUCAACAGAAGGAGUAAUGACGC
apparent Kd [3]: 11.1 nM | apparent Kd [4]: 12.8 nM

GCGUCAUGCAGAGGAUAUUGUUGCGGAUCUCUAUAAGAAGGCUGUACAUGAGGAUCACCCAUGUCACCACAUGAGGGUCACGUG
apparent Kd [3]: 22.1 nM | apparent Kd [4]: 41.2 nM

GCGUGAAAUGUAGGAUAUGACACAGGAAACUGGUCAGAAGGACAUGAGGAUCACCCAUGUAAAAUGUUCAAGAAUAACACAUGC
apparent Kd [3]: 30.3 nM | apparent Kd [4]: 87 nM

GCGUUGUACGAGAAGGCCAAUACAUGAGGAUCACCCAUGUUAAGUUGUUUUGGAGGAUAUCGAUCACUUACAAUAAUGCAACGC
apparent Kd [3]: 7.23 nM | apparent Kd [4]: 6.31 nM

GCUAGGAGUGUGAGGAUAUGCUGAACCUUGGUUCAGCAGAAGGCACAUGAGGAUCACCCAUGUGAAGACCUAGC
apparent Kd [3]: 25.7 nM | apparent Kd [4]: 149 nM

GCUAGUCAUGUCAGGAUAUGCUGUACCUUGGUACAGCAGAAGGGACAUGAGGAUCACCCAUGUGCCUAACUAGC
apparent Kd [3]: 39 nM | apparent Kd [4]: 416 nM
